Measured values reported in ChEMBL document CHEMBL1125870, “Chemical and biological studies on a series of lipid-soluble (trans-(R,R)- and -(S,S)-1,2-diaminocyclohexane)platinum(II) complexes incorporated in liposomes” (J Med Chem, 1991).

How the values were obtained:
[1] = species on record: Rattus norvegicus; assay: Compound was tested for the subacute single dose from the toxicity studies in rats.; type: organism-based; conditions: in vivo
[2] = system: Mus musculus; assay: Compound was tested for its efficacy against L1210 Leukemia in mice at a dose of 25 mg/kg through intraperitoneal route.(Treatment schedule day is 1).; type: functional, organism-based; parameters: dose 25 mg/kg
Summary of the method: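 Six B6D2F1 mice per group, 20-25 g, inoculated ip with 10^6 L1210/0 cells on day 0. A single ip dose of liposomal Pt (DMPC:DMPG 7:3 multilamellar vesicles in 0.9% NaCl) was given on day 1; doses of 12.5, 25 and 50 mg/kg were tested. %T/C = median survival treated/control ×100; study ended day 60; mean of three experiments.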

[3] = system: Mus musculus; assay: Compound was tested for its efficacy against L1210 / cisplatin Leukemia in mice at a dose of 5 mg/kg through intraperitoneal route.(Treatment schedule day is 1,5,9).; type: functional, organism-based; parameters: dose 5 mg/kg
Summary of the method: (§1)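 L1210/cisplatin cells (NCI repository) passaged weekly ip in BDF1 mice. Groups of six B6D2F1 mice, 20-25 g, inoculated ip with 10^6 cells on day 0, then given liposomal Pt (DMPC:DMPG 7:3 multilamellar vesicles in 0.9% NaCl) or cisplatin ip on days 1, 5 and 9. Read-out %T/C = median survival treated/control ×100; study ended day 60; average of two experiments.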

[4] = system: Mus musculus; assay: Compound was tested for its efficacy against L1210 Leukemia in mice at a dose of 5 mg/kg through intraperitoneal route.(Treatment schedule day is 1,5,9).; type: functional, organism-based; parameters: dose 5 mg/kg
[5] = system: Mus musculus; assay: Compound was tested for its efficacy against L1210 Leukemia in mice at a dose of 25 mg/kg through intraperitoneal route.(Treatment schedule day is 1,5,9).; type: functional, organism-based; parameters: dose 25 mg/kg
Summary of the method: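 L1210/0 leukemia passaged weekly ip in BDF1 mice. Six B6D2F1 mice per group (20-25 g) received 10^6 cells ip on day 0. Liposomal Pt (DMPC:DMPG 7:3 MLVs in 0.9% NaCl) or cisplatin was given ip on days 1, 5, 9; doses tested 12.5, 25, 50 mg/kg. Optimal dose is the highest %T/C without toxic deaths. %T/C is from median survival; study ended day 60; average of two experiments.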

[6] = system: Mus musculus; assay: Compound was tested for its efficacy against L1210 / cisplatin Leukemia in mice at a dose of 25 mg/kg through intraperitoneal route.(Treatment schedule day is 1,5,9).; type: functional, organism-based; parameters: dose 25 mg/kg; summary of the method: as §1
[7] = species on record: Rattus norvegicus; assay: Compound was tested for the subacute single dose from the toxicity studies in rats; type: organism-based; conditions: in vivo

| Substance | LD50 [1] | T/C [2] | further results |
| --- | --- | --- | --- |
| CISPLATIN [listing 1 of 2 here] | 17.5 mg/kg | – | – |
| CISPLATIN [listing 2 of 2 here] | – | 175% | T/C [3]: 112%; T/C [4]: 220% |
| Liposomal preparation of (ttans-(R,R)-dach)Pt complex containing isomeric mixture of neodecanoic acid (L-NDDP) [listing 1 of 2 here] | 54 mg/kg | – | – |
| Liposomal preparation of (ttans-(R,R)-dach)Pt complex containing isomeric mixture of neodecanoic acid (L-NDDP) [listing 2 of 2 here] | – | 187% | T/C [5]: 312%; T/C [6]: 200% |
| Pt (2,2-diethyl-4-methylpentanoato)2((R,R)-dach) [listing 1 of 2 here] | 62.3 mg/kg | – | – |
| Pt (2,2-diethyl-4-methylpentanoato)2((R,R)-dach) [listing 2 of 2 here] | – | 225% | T/C [5]: 257%; T/C [6]: 185% |
| Pt (2,2-diethyl-4-methylpentanoato)2((S,S)-dach) [listing 1 of 2 here] | – | – | LD50 [7]: 81 mg/kg |
| Pt (2,2-diethyl-4-methylpentanoato)2((S,S)-dach) [listing 2 of 2 here] | – | 160% | – |
| Pt (2,2-diethylhexanoato)2((R,R)-dach) [listing 1 of 2 here] | 80.8 mg/kg | – | – |
| Pt (2,2-diethylhexanoato)2((R,R)-dach) [listing 2 of 2 here] | – | 253% | T/C [5]: 257%; T/C [6]: 231% |
| Pt (2,2-diethylhexanoato)2((S,S)-dach) [listing 1 of 2 here] | 104 mg/kg | – | – |
| Pt (2,2-diethylhexanoato)2((S,S)-dach) [listing 2 of 2 here] | – | 190% | – |
| Pt (2,2-dimethyl-4-ethylhexanoato)2((R,R)-dach) | – | 212% | – |
| Pt (2,2-dimethyloctanoato)2((R,R)-dach) [listing 1 of 2 here] | 94.5 mg/kg | – | – |
| Pt (2,2-dimethyloctanoato)2((R,R)-dach) [listing 2 of 2 here] | – | 234% | T/C [5]: 257%; T/C [6]: 355% |
| Pt (2,2-dimethyloctanoato)2((S,S)-dach) [listing 1 of 2 here] | 87 mg/kg | – | – |
| Pt (2,2-dimethyloctanoato)2((S,S)-dach) [listing 2 of 2 here] | – | 150% | – |
